# In the library only some 3.7% were active in any assay of this set; here they are far more common.
# KCNK9 inh: human KCNK9 channel inhibition | HEK293 KCNK9, FluxOR thallium flux fluorescence; active compounds read low | B-score at 10 µM | 310,000 compounds, 1.2% hits | AID 488922;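 active = ratio B-score over 3 SD below the library mean, with starting fluorescence within 5 SD of its mean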;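 also: negative B-score means less thallium flux so channel inhibition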
# KCNQ1 act: human KCNQ1 channel potentiation or activation; P51787; B-score at 10 µM; CHO-K1 KCNQ1, thallium flux FluxOR fluorescence; active compounds read high; 310,000 compounds, 0.35% hits;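 active = fluorescence ratio B-score, a plate-corrected score, at least three library SD, with initial intensity B-score within 5 SD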
#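 Material: CHO-K1 cells stably expressing KCNQ1. Medium: assay buffer for compound exposure, DMSO matched across wells. Reagent: K+/Tl+ depolarizing stimulus. Compound dosing: single-concentration screen. Times: 37 °C overnight plating, 90-min dark dye load, 20-min compound pretreatment. Technique: FluxOR Tl+ flux fluorescence.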
# Kir21 block: inhibitors of mouse Kir2.1 inward-rectifier potassium channel; P35561; HEK293-Kir2.1, FluxOR thallium flux fluorescence; active compounds read low; B-score at 10 µM; 310,000 compounds, 0.85% hits; AID 1672;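 active = fluorescence ratio B-score at or below minus 3 SD of library scores, with starting-brightness B-score within 2 SD, cut at about -4.2 in these data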;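 also: channel flux triggered by added potassium and thallium sulfate stimulus; B-score of peak minus minimum fluorescence over baseline after thallium stimulus; more negative B-score means stronger Kir2.1 block with less thallium influx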
# Target sequence (P35561 whole entry, looked up): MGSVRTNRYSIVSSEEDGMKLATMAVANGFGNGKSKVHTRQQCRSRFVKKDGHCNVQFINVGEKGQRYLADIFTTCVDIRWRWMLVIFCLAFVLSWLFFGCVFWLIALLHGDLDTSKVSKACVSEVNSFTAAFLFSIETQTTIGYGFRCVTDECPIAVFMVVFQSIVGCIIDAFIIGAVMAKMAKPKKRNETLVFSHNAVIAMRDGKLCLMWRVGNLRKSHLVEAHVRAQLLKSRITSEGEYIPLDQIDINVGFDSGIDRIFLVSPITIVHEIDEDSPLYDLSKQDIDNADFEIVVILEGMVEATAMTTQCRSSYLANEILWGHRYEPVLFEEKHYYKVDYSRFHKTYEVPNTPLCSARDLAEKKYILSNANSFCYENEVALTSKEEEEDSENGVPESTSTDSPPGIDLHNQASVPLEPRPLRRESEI
# KCNQ1 inh: inhibitors of human KCNQ1 potassium channel. P51787. CHO-K1 KCNQ1, FluxOR thallium flux fluorescence; active compounds read high. B-score at 10 µM. 310,000 compounds, 1.3% hits;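 active = compounds whose thallium flux B-score, printed positive for inhibition, exceeds three library SD while starting fluorescence stays within three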;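 also: channel opened by potassium depolarization with thallium stimulus after 20 min compound exposure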
# KCNK3 block: human KCNK3 channel inhibition, primary screen; CHO-KCNK3 thallium flux, FluxOR fluorescence; active compounds read low; B-score at 10 µM; AID 602410; 340,000 compounds, 0.84% hits; O14649;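 active = B-score under library mean minus 4 SD, starting fluorescence ratio at most library mean plus 5 SD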;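 also: more negative B-score means stronger inhibition of thallium flux through KCNK3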
# hERG rescue: shields human hERG channel from block by proarrhythmic agents; Q12809; activation (rescue from dofetilide block), less the hit threshold, % at 10 µM; 310,000 compounds, 0.51% hits; CHO-hERG, FluxOR thallium flux, dofetilide IC70 present;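 active = activation above the mean of controls blocked by dofetilide plus 5 SD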;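 also: thallium influx through hERG after potassium depolarization seen as dye fluorescence rise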
# KCNK9 inh conf: human KCNK9 inhibitor confirmation | inhibition, % at 10 µM | HEK293 KCNK9 cells, FluxOR thallium flux fluorescence | 4,900 compounds, 43% hits | shares compounds with KCNK9 inh;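 active = thallium signal inhibited by more than 5 SD of the compound-free buffer control wells, on both duplicate plates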;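 also: 0% = assay buffer control wells without compound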
# Kir21 sel: tests whether KCNK9 modulators also affect mouse Kir2.1; Kir2.1 cells, FluxOR thallium flux fluorescence; inhibition, % at 10 µM; 4,900 compounds, 4% hits; shares compounds with KCNK9 inh;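 active = thallium signal drop more than 5 SD beyond the mean of the no-compound control wells, seen in both duplicate plates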;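 also: signal is fluorescence rise after thallium addition divided by baseline fluorescence; plate controls were assay buffer only for no effect and full block by chlorpromazine control for full effect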
# KCNK9 uninduced: second check of KCNK9 modulator effects in non-induced HEK293 cells; AID 492997; inhibition, % at 10 µM; FluxOR thallium flux; 4,900 compounds, 40% hits; shares compounds with KCNK9 inh;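 active = thallium signal drop beyond 5 SD of the untreated control mean, on both duplicate plates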;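 also: plate controls were buffer only IC0 wells for no effect and SID17386958 at its maximal inhibitory level for full effect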
# An asterisk follows results filed as active; i = inactive; . = not tested or not shown.
SMILES,KCNK9 inh,KCNQ1 act,Kir21 block,KCNQ1 inh,KCNK3 block,hERG rescue,KCNK9 inh conf,Kir21 sel,KCNK9 uninduced
Cn1c(Sc2ccc(Br)cc2)c(C=O)c2ccccc21,-9.5*,i,0.88,i,i,-13,44%*,36%*,52%*
Cc1c(C(=O)NCCSCc2c(F)cccc2Cl)cnn1-c1ccc(Cl)cc1,i,i,-1.1,i,i,-10,i,i,i
Cc1ccc(S(=O)(=O)N(C)CC(O)Cn2c3ccccc3c3ccccc32)cc1 (stereo not drawn),i,i,-1.7,i,i,1,.,.,.
COc1ccccc1NC(=O)CN(c1ccc(C23CC4CC(CC(C4)C2)C3)cc1)S(C)(=O)=O,i,i,0.36,i,i,-11,i,i,i
COc1ccccc1Cc1noc(COc2cccc(C)c2C)n1,i,i,0.35,i,i,-14,i,i,i
CCOC(=O)[C@H]1[C@H]2COc3ccc(Br)cc3[C@@H]2N2C(=O)N(c3ccccc3)C(=O)[C@@]12C,.,.,.,.,i,.,.,.,.
CC1=NN(C(=O)COc2ccc(C)c(C)c2)C(O)(c2ccc(Cl)cc2)C1 (stereo not drawn),-14*,i,-0.4,i,i,-5,50%*,i,35%*
CN1c2ccccc2-c2nc3ccccc3n2C1c1cccs1 (stereo not drawn),-8.6*,i,-1.5,i,i,-14,38%*,i,42%*
CCc1nnc(NC(=O)C2Cc3ccccc3CN2S(=O)(=O)c2c(C)c(C)cc(C)c2C)s1 (stereo not drawn),-13*,i,-1.8,i,i,-7,i,i,32%*
Cc1cc(OCC(=O)NCCCn2ccnc2)c2c(C)c(C)c(=O)oc2c1,i,i,-1.4,i,i,-3,.,.,.
COc1ccc(C2=NN(C(=O)c3cccc([N+](=O)[O-])c3)C(c3cccc([N+](=O)[O-])c3)C2)cc1 (stereo not drawn),-13*,i,-0.12,i,i,-9,64%*,i,35%*
COC(=O)c1sccc1NC(=O)c1cc(-c2cc(C)ccc2C)nc2ccccc12,i,i,0.02,i,i,-16,.,.,.
COC(=O)c1cc(-c2ccc3c(c2)OCO3)nc2ccccc12,i,i,1,i,i,-4,.,.,.
O=C(N/N=C/c1ccc(O)c(O)c1)NC12CC3CC(CC(C3)C1)C2,i,i,0.01,i,i,-8,.,.,.
NC(N)=N/N=C/c1ccccc1,i,i,-1.5,i,i,-9,.,.,.
COc1ccc(C(=O)Nc2ccccc2C(=O)N/N=C/c2cccc3ccccc23)cc1,-8.5*,i,1,i,i,-14,61%*,i,37%*
CC1Cc2ccccc2N1C(=O)CNc1cccc(S(=O)(=O)N2CCCC2)c1 (stereo not drawn),i,i,0.11,i,i,-13,i,i,i
O=C(O)c1ccccc1NS(=O)(=O)c1cccc(-n2sc3ccccc3c2=O)c1,i,13*,0.37,i,i,-21,i,i,i
CC(Sc1ccc(Cl)cc1)C(=O)Nc1ccc2c(c1)OCO2 (stereo not drawn),i,i,-0.31,i,i,-7,.,.,.
O=C(c1cc(S(=O)(=O)N2CCOCC2)ccc1Cl)N1CCCCC1CO (stereo not drawn),.,.,.,.,i,.,.,.,.
CCCCCCCCCn1c2c(c(=N)c3c1CCC3)CCC2,-16*,i,-15*,10*,-19*,-35,62%*,87%*,42%*
COCCn1c(C)cc(C(=O)COC(=O)c2c(C)nn(Cc3ccccc3)c2C)c1C,i,i,-1.1,i,i,-6,i,i,i
Cc1nn2c(N3CCCC3)cc(C(C)C)nc2c1-c1ccccc1,-8.3*,i,-0.33,i,i,-12,58%*,i,45%*
Cc1oc(-c2ccccc2F)nc1CS(=O)CC(=O)NCc1ccc(F)cc1 (stereo not drawn),i,i,0.09,i,i,-4,.,.,.
N#Cc1ccccc1CSc1nc(N2CCCCC2)nc(N2CCCCC2)n1,i,i,-0.87,i,i,-11,i,i,i
SMILES,KCNK9 inh,KCNQ1 act,Kir21 block,KCNQ1 inh,KCNK3 block,hERG rescue,KCNK9 inh conf,Kir21 sel,KCNK9 uninduced
O=C(Nc1ccc(NC(=O)c2cccs2)cc1)c1ccc(Br)o1,i,i,0.68,i,i,-6,.,.,.
CCCCn1c(SCc2cccc([N+](=O)[O-])c2)nc2ccsc2c1=O,-16*,i,0.35,6*,i,-19,80%*,i,38%*
Cc1cc(C)nc(SCc2nnc(SCc3ccccc3Cl)o2)n1,-8.5*,i,-2,i,i,-12,47%*,i,i
COc1ccc(C(=O)C2CCCN(C(=O)CCc3scnc3C)C2)c(C)c1 (stereo not drawn),i,i,-1.7,i,i,-10,i,i,i
CN(C(=O)c1ccccc1C(=O)OCC(=O)Nc1cccc(Br)c1)c1ccccc1,.,.,.,.,i,.,.,.,.
CCOC(=O)C1=C(COC(=O)CCOc2ccccc2)NC(=O)NC1C (stereo not drawn),.,.,.,.,i,.,.,.,.
Cc1ccccc1NC(=S)N(Cc1ccco1)C(C)c1cccs1 (stereo not drawn),i,i,-3,i,i,-14,.,.,.
O=C(C(c1ccccc1)c1ccccc1)N1CCCc2ccccc21,-11*,i,-1.3,i,i,-11,44%*,i,42%*
Cc1cc(O)ccc1N/C=C(\C#N)c1nc2ccccc2o1,i,i,1.3,i,i,-3,.,.,.
Cc1ccc(C(=O)Nc2ccc(N3CCN(C(=O)c4cccs4)CC3)cc2)c(Cl)c1,i,i,0.42,i,i,-11,.,.,.
COC(=O)c1cc(CNC(=O)CCCSc2ccccc2)ccc1OC,i,i,-1.9,i,i,-10,.,.,.
CNC(=S)N/N=C/c1c(C(=O)OC)cnn1-c1ccc(F)cc1F,i,i,0.44,i,i,-3,.,.,.

# High-throughput results deposited in PubChem BioAssay by Johns Hopkins Ion Channel Center.
